Data from ChEMBL document CHEMBL1153433, “Design and synthesis of 2-amino-4-methylpyridine analogues as inhibitors for inducible nitric oxide synthase and in vivo evaluation of [18F]6-(2-fluoropropyl)-4-methyl-pyridin-2-amine as a potential PET tracer for inducible nitric oxide synthase” (J Med Chem, 2009).

Columns and labels:
[1] = test system: Kidney; test: Biodistribution in C57BL/6N mouse kidney at 50 uCi/110 uL, iv after 1 hr; assay type: ADME, organism-based; conditions: in vivo
In short: (§1)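 Untreated (control) male C57BL/6N mice aged 6-8 weeks. HPLC-purified tracer, ~50 μCi in 10% ethanol/saline, given i.v. via the tail vein. Mice were sacrificed at 5 min, 30 min, 1 h and 2 h post-injection. Tissues were removed, weighed and gamma-counted against diluted injectate standards. Data are %ID/g, mean ± SD, n = 4.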

[2] = test system: Heart; test: Biodistribution in C57BL/6N mouse heart at 50 uCi/110 uL, iv after 5 mins; assay type: ADME, organism-based; conditions: in vivo; in short: as §1
[3] = test system: Bone; test: Biodistribution in LPS treated C57BL/6N mouse bone at 50 uCi/110 uL, iv administered 6 hrs […] LPS challenge measured after 30 mins post drug dose; assay type: ADME, organism-based, Bone element; conditions: in vivo, 0.5 h
In short: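 Male C57BL/6N mice aged 6-8 weeks received E. coli O127:B8 LPS in PBS, 10 mg/kg i.v., 6 h before tracer. Tracer ~50 μCi in 10% ethanol/saline, i.v. tail vein. Sacrifice was at 5 min, 30 min, 1 h or 2 h post-injection. Organs were weighed and gamma-counted with injectate standards. Data are %ID/g, mean ± SD, n = 4.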

## Cc1cc(N)nc(CC(C)[18F])c1 (stereo not drawn)
[1]
  Drug uptake: 2.2 % ID/g
[2]
  Drug uptake: 1.5 % ID/g
[3]
  Drug uptake: 3.7 % ID/g
